Assay results: ChEMBL document CHEMBL4665872, “Rational design of cell-permeable cyclic peptides containing a d-Pro-l-Pro motif” (Bioorg Med Chem, 2020)
Where a SMILES comes first, the peptide text is derived from it. Side-chain parts run from the residue outwards. [ ]: non-standard residue; d: D form. The star is where a group is joined. X1 = NC(=O)[C@H](CCCCNC(=O)c1ccc2c(c1)C(=O)OC21c2ccc3cc(O)ccc3c2Oc2c1ccc1cc(O)ccc21)N*; 2Nal = N[C@@H](Cc1ccc2ccccc2c1)C(=O)O; AEEA = NCCOCCOCC(=O)O

Test: Drug uptake in human HeLa cells assessed as cytosolic entry efficiency measured as fluorescence at 5 uM incubated for 2 hrs by flow cytometry relative to CPP9 (100%)
Assay type: ADME, cell-based
Method in brief: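 HeLa cells seeded 24 h earlier, given 5 μM naphthofluorescein-labelled peptide in DMEM with 1% or 10% FBS, 37 °C, 2 h. Cells DPBS-washed, trypsinized, flow cytometry with 633-nm excitation, APC channel, 10,000 live-cell events gated. Signal read as cytosolic entry because NF is non-fluorescent in acidic compartments; mean ± SD of three independent experiments, relative to CPP9 (100%).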

Row | Structure (SMILES) | RFU [%]
1 | C[C@@H]1NC(=O)[C@H](CCCNC(=N)N)NC(=O)[C@H](CCC(=O)NCCOCCOCC(=O)N[C@@H](CCCCNC(=O)c2ccc3c(c2)C(=O)OC32c3ccc4cc(O)ccc4c3Oc3c2ccc2cc(O)ccc32)C(N)=O)NC(=O)[C@H](CCCNC(=N)N)NC(=O)[C@H](C)NC(=O)[C@H](CCCNC(=N)N)NC(=O)[C@H](Cc2ccccc2)NC(=O)[C@H](CCCNC(=N)N)NC(=O)[C@H](CCCNC(=N)N)NC(=O)[C@@H]2CCCN2C(=O)[C@H]2CCCN2C(=O)[C@@H](CCCNC(=N)N)NC(=O)[C@H](Cc2ccc3ccccc3c2)NC(=O)[C@H](Cc2ccccc2)NC1=O | 34
2 | C[C@@H]1NC(=O)[C@H](CO)NC(=O)[C@H](C)NC(=O)[C@H](CO)NC(=O)[C@H](Cc2ccccc2)NC(=O)[C@H](CCCNC(=N)N)NC(=O)[C@H](CCCNC(=N)N)NC(=O)[C@@H]2CCCN2C(=O)[C@H]2CCCN2C(=O)[C@@H](CCCNC(=N)N)NC(=O)[C@H](Cc2ccc3ccccc3c2)NC(=O)[C@H](Cc2ccccc2)NC(=O)[C@H](CO)NC(=O)[C@H](C)NC(=O)[C@H](CO)NC(=O)[C@H](CCC(=O)NCCOCCOCC(=O)N[C@@H](CCCCNC(=O)c2ccc3c(c2)C(=O)OC32c3ccc4cc(O)ccc4c3Oc3c2ccc2cc(O)ccc32)C(N)=O)NC1=O | 84
3 | C[C@@H]1NC(=O)[C@H](C)NC(=O)[C@H](Cc2ccccc2)NC(=O)[C@H](CCCNC(=N)N)NC(=O)[C@H](CCCNC(=N)N)NC(=O)[C@@H]2CCCN2C(=O)[C@H]2CCCN2C(=O)[C@@H](CCCNC(=N)N)NC(=O)[C@H](Cc2ccc3ccccc3c2)NC(=O)[C@H](Cc2ccccc2)NC(=O)[C@H](C)NC(=O)[C@H](C)NC(=O)[C@H](CCC(=O)NCCOCCOCC(=O)N[C@@H](CCCCNC(=O)c2ccc3c(c2)C(=O)OC32c3ccc4cc(O)ccc4c3Oc3c2ccc2cc(O)ccc32)C(N)=O)NC(=O)[C@H](C)NC1=O | 33
4 | C[C@@H]1NC(=O)[C@H](CC(=O)O)NC(=O)[C@H](CCC(=O)NCCOCCOCC(=O)N[C@@H](CCCCNC(=O)c2ccc3c(c2)C(=O)OC32c3ccc4cc(O)ccc4c3Oc3c2ccc2cc(O)ccc32)C(N)=O)NC(=O)[C@H](CC(=O)O)NC(=O)[C@H](C)NC(=O)[C@H](CC(=O)O)NC(=O)[C@H](Cc2ccccc2)NC(=O)[C@H](CCCNC(=N)N)NC(=O)[C@H](CCCNC(=N)N)NC(=O)[C@@H]2CCCN2C(=O)[C@H]2CCCN2C(=O)[C@@H](CCCNC(=N)N)NC(=O)[C@H](Cc2ccc3ccccc3c2)NC(=O)[C@H](Cc2ccccc2)NC1=O | 14
5 | C[C@@H]1NC(=O)[C@H](C)NC(=O)[C@H](CCCNC(=N)N)NC(=O)[C@H](CCCNC(=N)N)NC(=O)[C@H](CCCNC(=N)N)NC(=O)[C@@H]2CCCN2C(=O)[C@H]2CCCN2C(=O)[C@H](Cc2ccccc2)NC(=O)[C@H](Cc2ccc3ccccc3c2)NC(=O)[C@H](Cc2ccccc2)NC(=O)[C@H](C)NC(=O)[C@H](C)NC(=O)[C@H](CCC(=O)NCCOCCOCC(=O)N[C@@H](CCCCNC(=O)c2ccc3c(c2)C(=O)OC32c3ccc4cc(O)ccc4c3Oc3c2ccc2cc(O)ccc32)C(N)=O)NC(=O)[C@H](C)NC1=O | 8.3
6 | C[C@@H]1NC(=O)[C@H](C)NC(=O)[C@H](CCCNC(=N)N)NC(=O)[C@H](CCCNC(=N)N)NC(=O)[C@H](CCCNC(=N)N)NC(=O)[C@@H]2CCCN2C(=O)[C@H]2CCCN2C(=O)[C@H](CCCNC(=N)N)NC(=O)[C@H](Cc2ccc3ccccc3c2)NC(=O)[C@H](Cc2ccccc2)NC(=O)[C@H](C)NC(=O)[C@H](C)NC(=O)[C@H](CCC(=O)NCCOCCOCC(=O)N[C@@H](CCCCNC(=O)c2ccc3c(c2)C(=O)OC32c3ccc4cc(O)ccc4c3Oc3c2ccc2cc(O)ccc32)C(N)=O)NC(=O)[C@H](C)NC1=O | 21
7 | C[C@@H]1NC(=O)[C@H](C)NC(=O)[C@H](Cc2ccccc2)NC(=O)[C@H](CCCNC(=N)N)NC(=O)[C@H](CCCNC(=N)N)NC(=O)[C@@H]2CCCN2C(=O)[C@H]2CCCN2C(=O)[C@H](CCCNC(=N)N)NC(=O)[C@H](Cc2ccc3ccccc3c2)NC(=O)[C@H](Cc2ccccc2)NC(=O)[C@H](C)NC(=O)[C@H](C)NC(=O)[C@H](CCC(=O)NCCOCCOCC(=O)N[C@@H](CCCCNC(=O)c2ccc3c(c2)C(=O)OC32c3ccc4cc(O)ccc4c3Oc3c2ccc2cc(O)ccc32)C(N)=O)NC(=O)[C@H](C)NC1=O | 22
8 | C[C@@H]1NC(=O)[C@H](C)NC(=O)[C@H](Cc2ccccc2)NC(=O)[C@H](CCCNC(=N)N)NC(=O)[C@H](CCCNC(=N)N)NC(=O)[C@@H]2CCCN2C(=O)[C@H]2CCCN2C(=O)[C@H](CCCNC(=N)N)NC(=O)[C@@H](Cc2ccc3ccccc3c2)NC(=O)[C@H](Cc2ccccc2)NC(=O)[C@H](C)NC(=O)[C@H](C)NC(=O)[C@H](CCC(=O)NCCOCCOCC(=O)N[C@@H](CCCCNC(=O)c2ccc3c(c2)C(=O)OC32c3ccc4cc(O)ccc4c3Oc3c2ccc2cc(O)ccc32)C(N)=O)NC(=O)[C@H](C)NC1=O | 51
9 | C[C@@H]1NC(=O)[C@H](C)NC(=O)[C@H](Cc2ccccc2)NC(=O)[C@@H](CCCNC(=N)N)NC(=O)[C@H](CCCNC(=N)N)NC(=O)[C@@H]2CCCN2C(=O)[C@H]2CCCN2C(=O)[C@H](CCCNC(=N)N)NC(=O)[C@H](Cc2ccc3ccccc3c2)NC(=O)[C@H](Cc2ccccc2)NC(=O)[C@H](C)NC(=O)[C@H](C)NC(=O)[C@H](CCC(=O)NCCOCCOCC(=O)N[C@@H](CCCCNC(=O)c2ccc3c(c2)C(=O)OC32c3ccc4cc(O)ccc4c3Oc3c2ccc2cc(O)ccc32)C(N)=O)NC(=O)[C@H](C)NC1=O | 37
10 | C[C@@H]1NC(=O)[C@H](C)NC(=O)[C@H](Cc2ccccc2)NC(=O)[C@H](CCCNC(=N)N)NC(=O)[C@H](CCCNC(=N)N)NC(=O)[C@H](C)NC(=O)[C@H](C)NC(=O)[C@@H](CCCNC(=N)N)NC(=O)[C@H](Cc2ccc3ccccc3c2)NC(=O)[C@H](Cc2ccccc2)NC(=O)[C@H](C)NC(=O)[C@H](C)NC(=O)[C@H](CCC(=O)NCCOCCOCC(=O)N[C@@H](CCCCNC(=O)c2ccc3c(c2)C(=O)OC32c3ccc4cc(O)ccc4c3Oc3c2ccc2cc(O)ccc32)C(N)=O)NC(=O)[C@H](C)NC1=O | 4.1
11 | C[C@@H]1NC(=O)[C@H](Cc2ccccc2)NC(=O)[C@H](CCCNC(=N)N)NC(=O)[C@H](CCCNC(=N)N)NC(=O)[C@@H]2CCCN2C(=O)[C@H]2CCCN2C(=O)[C@@H](CCCNC(=N)N)NC(=O)[C@H](Cc2ccc3ccccc3c2)NC(=O)[C@H](Cc2ccccc2)NC(=O)[C@H](CCC(=O)NCCOCCOCC(=O)N[C@@H](CCCCNC(=O)c2ccc3c(c2)C(=O)OC32c3ccc4cc(O)ccc4c3Oc3c2ccc2cc(O)ccc32)C(N)=O)NC1=O | 8
12 | C[C@@H]1NC(=O)[C@H](CCC(=O)NCCOCCOCC(=O)N[C@@H](CCCCNC(=O)c2ccc3c(c2)C(=O)OC32c3ccc4cc(O)ccc4c3Oc3c2ccc2cc(O)ccc32)C(N)=O)NC(=O)[C@H](Cc2ccccc2)NC(=O)[C@H](CCCNC(=N)N)NC(=O)[C@H](CCCNC(=N)N)NC(=O)[C@@H]2CCCN2C(=O)[C@H]2CCCN2C(=O)[C@@H](CCCNC(=N)N)NC(=O)[C@H](Cc2ccc3ccccc3c2)NC(=O)[C@H](Cc2ccccc2)NC1=O | 94
13 | C[C@@H]1NC(=O)[C@H](C)NC(=O)[C@H](Cc2ccc3ccccc3c2)NC(=O)[C@H](CCCNC(=N)N)NC(=O)[C@H](CCCNC(=N)N)NC(=O)[C@@H]2CCCN2C(=O)[C@H]2CCCN2C(=O)[C@H](CCCNC(=N)N)NC(=O)[C@H](CCCNC(=N)N)NC(=O)[C@H](Cc2ccccc2)NC(=O)[C@H](C)NC(=O)[C@H](C)NC(=O)[C@H](CCC(=O)NCCOCCOCC(=O)N[C@@H](CCCCNC(=O)c2ccc3c(c2)C(=O)OC32c3ccc4cc(O)ccc4c3Oc3c2ccc2cc(O)ccc32)C(N)=O)NC(=O)[C@H](C)NC1=O | 5.7
14 | N=C(N)NCCC[C@@H]1NC(=O)[C@H](Cc2ccc3ccccc3c2)NC(=O)[C@@H](Cc2ccccc2)NC(=O)[C@H](CCC(=O)NCCOCCOCC(=O)N[C@@H](CCCCNC(=O)c2ccc3c(c2)C(=O)OC32c3ccc4cc(O)ccc4c3Oc3c2ccc2cc(O)ccc32)C(N)=O)NC(=O)[C@@H](CCCNC(=N)N)NC(=O)[C@H](CCCNC(=N)N)NC(=O)[C@@H](CCCNC(=N)N)NC1=O | 100
15 | C[C@@H]1NC(=O)[C@H](Cc2ccc3ccccc3c2)NC(=O)[C@H](Cc2ccccc2)NC(=O)[C@H](C)NC(=O)[C@H](CCC(=O)NCCOCCOCC(=O)N[C@@H](CCCCNC(=O)c2ccc3c(c2)C(=O)OC32c3ccc4cc(O)ccc4c3Oc3c2ccc2cc(O)ccc32)C(N)=O)NC(=O)[C@H](Cc2ccccc2)NC(=O)[C@H](CCCNC(=N)N)NC(=O)[C@H](CCCNC(=N)N)NC(=O)[C@@H]2CCCN2C(=O)[C@H](C)NC1=O (cyclo([2Nal]AAPRRFE([AEEA-X1])AF)) | 46
16 | C[C@@H]1NC(=O)[C@H](C)NC(=O)[C@H](Cc2ccccc2)NC(=O)[C@H](CCCNC(=N)N)NC(=O)[C@@H](CCCNC(=N)N)NC(=O)[C@@H]2CCCN2C(=O)[C@H]2CCCN2C(=O)[C@H](CCCNC(=N)N)NC(=O)[C@H](Cc2ccc3ccccc3c2)NC(=O)[C@H](Cc2ccccc2)NC(=O)[C@H](C)NC(=O)[C@H](C)NC(=O)[C@H](CCC(=O)NCCOCCOCC(=O)N[C@@H](CCCCNC(=O)c2ccc3c(c2)C(=O)OC32c3ccc4cc(O)ccc4c3Oc3c2ccc2cc(O)ccc32)C(N)=O)NC(=O)[C@H](C)NC1=O | 32
